According to ChEMBL document CHEMBL1138188, “Synthesis and anti-HIV activity of D- and L-thietanose nucleosides” (J Med Chem, 2006):

Assays:
[1] = tested on: Vero; assay: Cytotoxicity against Vero cells; type: functional, cell-based; details: Chlorocebus sabaeus
Procedure, shortened: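 Log-phase Vero cells seeded at 5 × 10³ cells/well with 10-fold serial compound dilutions, incubated 3 days at 37 °C, 5% CO₂. MTT dye added overnight, formazan solubilized 5 h, absorbance read at 570 nm.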

[2] = tested on: Human immunodeficiency virus 1; assay: Antiviral activity against HIV1 in human PBMC; type: functional, organism-based
Procedure, shortened: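 PHA-stimulated (2-3 days) human PBM cells from seronegative donors, infected in bulk 1 h with HIV-1 LAI (100 TCID50/1 × 10⁷ cells, flask; or 200 TCID50/6 × 10⁵ cells/well, 24-well), then added to 10-fold serial compound dilutions in RPMI-1640/16% FBS/IL-2/DEAE-dextran. 5 days, 37 °C, 5% CO₂. Supernatant RT activity by poly(rA)·oligo(dT), ³H-TTP incorporation, 2 h 37 °C; EC50/EC90 by median effect method.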

[3] = tested on: CCRF-CEM; assay: Cytotoxicity against human CEM cells; type: functional, cell-based
Procedure, shortened: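 Log-phase CEM T-lymphoblastoid cells seeded at 2.5 × 10³ cells/well with 10-fold serial compound dilutions, held 4 days at 37 °C, 5% CO₂. MTT dye added overnight, then stop-solubilization 5 h; absorbance at 570 nm.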

[4] = tested on: PBMC; assay: Cytotoxicity against human PBMC; type: functional, cell-based
Procedure, shortened: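 Uninfected PHA-stimulated human PBM cells, log phase, 5 × 10⁴ cells/well, exposed to 10-fold serial compound dilutions for 5 days at 37 °C, 5% CO₂. MTT overnight, formazan dissolved 5 h, read at 570 nm.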

Compound | EC50 [2] [µM] | EC90 [2] [µM] | IC50 [1] [µM] | IC50 [3] [µM] | IC50 [4] [µM]
Cc1cn([C@H]2S[C@@H](CO)[C@@H]2CO)c(=O)[nH]c1=O | > 100 | > 100 | > 100 | > 100 | > 100
OC[C@H]1[C@H](n2cnc3c(O)ncnc32)S[C@@H]1CO | > 100 | > 100 | > 100 | > 100 | > 100
Nc1ncnc2c1ncn2[C@@H]1S[C@H](CO)[C@H]1CO | > 100 | > 100 | > 100 | > 100 | > 100
Nc1nc(=O)n([C@@H]2S[C@H](CO)[C@H]2CO)cc1Cl | > 100 | > 100 | > 100 | > 100 | > 100
Nc1ncnc2c1ncn2[C@H]1S[C@@H](CO)[C@@H]1CO | > 100 | > 100 | > 100 | > 100 | > 100
Nc1nc(=O)n([C@@H]2S[C@H](CO)[C@H]2CO)cc1Br | 11.5 | 41.9 | > 100 | 1.8 | > 100
Cc1cn([C@H]2C[C@H](N=[N+]=[N-])[C@@H](CO)O2)c(=O)[nH]c1=O [ZIDOVUDINE] |  | 0.01 |  |  | > 100
Nc1ccn([C@@H]2S[C@H](CO)[C@H]2CO)c(=O)n1 | 1.3 | 5.3 | 54.8 | 4.3 | ≤ 1

The next lines start with results.

EC50 [2] [µM] | EC90 [2] [µM] | Compound | IC50 [1] [µM] | IC50 [3] [µM] | IC50 [4] [µM]
> 100 | > 100 | Nc1nc(O)c2ncn([C@H]3S[C@@H](CO)[C@@H]3CO)c2n1 | > 100 | > 100 | > 100
> 100 | > 100 | Nc1nc(O)c2ncn([C@@H]3S[C@H](CO)[C@H]3CO)c2n1 | > 100 | > 100 | > 100
6.9 | 23.1 | O=c1ccn([C@@H]2S[C@H](CO)[C@H]2CO)c(=O)[nH]1 | > 100 | 4.9 | 8.5
14.1 | 47.6 | Nc1ccn([C@H]2S[C@@H](CO)[C@@H]2CO)c(=O)n1 | > 100 | 45.6 | 13.1
> 100 | > 100 | OC[C@H]1[C@H](CO)S[C@@H]1n1cnc2c(O)ncnc21 | > 100 | > 100 | > 100
5.8 | 13.9 | Nc1nc(=O)n([C@@H]2S[C@H](CO)[C@H]2CO)cc1F | > 100 | 19 | < 1
> 100 | > 100 | O=c1ccn([C@H]2S[C@@H](CO)[C@@H]2CO)c(=O)[nH]1 | > 100 | > 100 | > 100
> 100 | > 100 | Cc1cn([C@@H]2S[C@H](CO)[C@H]2CO)c(=O)[nH]c1=O | > 100 | > 100 | > 100
